Reference: ChEMBL document CHEMBL5030540 (J Med Chem, 2021)
pEC50, pKi: −log10 of the molar value. Active and inactive are the calls of the source.

Tests used:
Mu-type opioid receptor [1] = molecular target: T1, Mu-type opioid receptor (Homo sapiens, UniProt P35372); test: Agonist activity at human MOR receptor expressed in HTLA cells co-expressing TEV-fused-beta-arrestin2 assessed as induction of beta-arrestin2 recruitment by Tango assay relative to DAMGO; format: functional, cell-based
Procedure, shortened: (§1)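 HTLA cells expressing TEV-fused β-arrestin2 transiently transfected with a human MOR Tango construct. β-arrestin2 recruitment measured. […] Mean pEC50 ± SEM and Emax% ± SEM from triplicate runs.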

Mu-type opioid receptor [2] = molecular target: T1, Mu-type opioid receptor; test: Agonist activity at human MOR expressed in HEK293T cells assessed as inhibition of forskolin-stimulated cAMP accumulation incubated for 30 mins by Glo-sensor cAMP assay; format: functional, cell-based
Procedure, shortened: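 HEK293T cells transiently co-transfected with human MOR and a luciferase-based cAMP biosensor. Gαi-mediated cAMP inhibition read by luminescence. EC50 given as pEC50 ± SEM, triplicate runs.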

Mu-type opioid receptor [3] = molecular target: T1, Mu-type opioid receptor; test: Agonist activity at human MOR expressed in HEK-293T cells assessed as inhibition of forskolin-stimulated cAMP accumulation incubated for 30 mins by Glo-sensor cAMP assay relative to DAMGO; format: functional, cell-based; conditions: HEK293T
Procedure, shortened: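 HEK293T cells transiently co-transfected with human MOR and a luciferase-based cAMP biosensor. Gαi-mediated cAMP inhibition read by luminescence. […] EC50 given as pEC50 ± SEM, triplicate runs.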

Mu-type opioid receptor [4] = molecular target: T1, Mu-type opioid receptor; test: Partial agonist activity at human MOR expressed in HEK293T cells co-expressing Galpha-RLuc8:Gbeta:Ggamma-GFP2 assessed as maximal Gi-1 activation measured after 15 mins by BRET assay relative to control; format: functional, cell-based; conditions: filed as partial agonist
[5] = molecular target: Voltage-dependent L-type calcium channel subunit alpha-1C (Rattus norvegicus, UniProt P22002); test: Displacement of [3H]Diltiazem from Cav1.2 in rat brain at 10 uM incubated for 120 mins by radiometric scintillation counting analysis; format: tissue-based; conditions: 2 h
Chain of Voltage-dependent L-type calcium channel subunit alpha-1C (P22002 whole entry): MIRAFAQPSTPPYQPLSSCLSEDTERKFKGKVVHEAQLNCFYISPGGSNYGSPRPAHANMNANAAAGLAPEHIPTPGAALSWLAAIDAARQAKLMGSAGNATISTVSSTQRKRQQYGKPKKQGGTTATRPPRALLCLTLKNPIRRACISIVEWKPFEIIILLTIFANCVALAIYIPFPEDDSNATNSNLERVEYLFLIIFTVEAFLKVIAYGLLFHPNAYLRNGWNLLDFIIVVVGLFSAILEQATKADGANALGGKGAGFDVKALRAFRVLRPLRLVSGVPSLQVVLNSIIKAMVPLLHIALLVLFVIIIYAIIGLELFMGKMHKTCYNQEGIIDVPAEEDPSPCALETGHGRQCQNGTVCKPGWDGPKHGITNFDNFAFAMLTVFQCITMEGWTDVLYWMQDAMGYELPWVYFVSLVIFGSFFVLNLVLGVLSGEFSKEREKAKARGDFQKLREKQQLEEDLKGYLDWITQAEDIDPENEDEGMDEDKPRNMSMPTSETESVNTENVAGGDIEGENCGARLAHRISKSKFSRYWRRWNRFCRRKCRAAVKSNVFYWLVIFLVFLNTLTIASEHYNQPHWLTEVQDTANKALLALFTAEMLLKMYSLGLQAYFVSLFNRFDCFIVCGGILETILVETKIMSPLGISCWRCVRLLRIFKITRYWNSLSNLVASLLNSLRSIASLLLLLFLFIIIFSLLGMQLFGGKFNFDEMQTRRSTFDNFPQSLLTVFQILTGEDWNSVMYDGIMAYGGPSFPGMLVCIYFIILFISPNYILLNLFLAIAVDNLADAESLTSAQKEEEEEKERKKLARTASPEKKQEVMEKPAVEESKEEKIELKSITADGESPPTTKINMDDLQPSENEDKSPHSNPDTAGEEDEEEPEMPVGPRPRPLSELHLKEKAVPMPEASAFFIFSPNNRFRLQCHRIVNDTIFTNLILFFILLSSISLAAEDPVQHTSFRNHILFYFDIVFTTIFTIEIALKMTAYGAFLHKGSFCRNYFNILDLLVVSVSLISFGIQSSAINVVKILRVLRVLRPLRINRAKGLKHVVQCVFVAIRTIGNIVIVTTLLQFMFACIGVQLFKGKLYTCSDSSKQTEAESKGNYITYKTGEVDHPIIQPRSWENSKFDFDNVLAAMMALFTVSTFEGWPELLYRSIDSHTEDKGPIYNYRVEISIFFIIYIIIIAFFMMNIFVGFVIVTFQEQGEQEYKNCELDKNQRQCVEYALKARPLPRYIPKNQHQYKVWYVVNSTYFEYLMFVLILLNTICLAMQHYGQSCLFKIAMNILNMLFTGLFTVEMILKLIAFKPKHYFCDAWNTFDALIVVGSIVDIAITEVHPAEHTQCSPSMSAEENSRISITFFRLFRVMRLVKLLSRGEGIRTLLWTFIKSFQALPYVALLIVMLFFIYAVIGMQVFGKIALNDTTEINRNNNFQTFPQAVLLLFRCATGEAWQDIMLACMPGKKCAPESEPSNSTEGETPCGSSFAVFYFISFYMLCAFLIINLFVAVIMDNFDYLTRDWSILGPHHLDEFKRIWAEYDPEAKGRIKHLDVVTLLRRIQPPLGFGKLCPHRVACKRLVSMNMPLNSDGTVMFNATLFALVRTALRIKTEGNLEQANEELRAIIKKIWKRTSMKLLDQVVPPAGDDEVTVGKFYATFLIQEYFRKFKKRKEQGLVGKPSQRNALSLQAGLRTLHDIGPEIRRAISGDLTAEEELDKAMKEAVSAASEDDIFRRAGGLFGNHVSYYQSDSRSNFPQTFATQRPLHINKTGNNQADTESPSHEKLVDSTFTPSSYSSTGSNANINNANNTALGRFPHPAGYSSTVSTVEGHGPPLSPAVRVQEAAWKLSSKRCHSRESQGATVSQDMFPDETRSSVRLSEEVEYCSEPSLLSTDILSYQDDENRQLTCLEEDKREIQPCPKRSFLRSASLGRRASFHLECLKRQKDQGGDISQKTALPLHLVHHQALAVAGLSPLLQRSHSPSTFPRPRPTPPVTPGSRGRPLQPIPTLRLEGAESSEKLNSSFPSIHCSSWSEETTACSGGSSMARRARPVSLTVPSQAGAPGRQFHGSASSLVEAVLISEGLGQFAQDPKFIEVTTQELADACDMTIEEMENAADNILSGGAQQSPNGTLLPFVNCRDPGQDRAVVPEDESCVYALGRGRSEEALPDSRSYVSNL

[6] = Toxicity in C57BL/6 mouse model assessed as conditioned place preference at 15 mg/kg, sc; format: organism-based; conditions: in vivo
Procedure, shortened: (§2)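 Counterbalanced two-compartment place conditioning in C57BL/6J mice. […] Time on drug-paired side over a 20 min test compared with preconditioning by Welch-corrected t test.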

[7] = molecular target: Mu-type opioid receptor (Mus musculus) (UniProt P42866); test: Partial agonist activity at mouse MOR expressed in HEK293T cells assessed as Nb33 recruitment by BRET assay relative to control; format: functional, cell-based
Chain of Mu-type opioid receptor (Mus musculus) (P42866 whole entry): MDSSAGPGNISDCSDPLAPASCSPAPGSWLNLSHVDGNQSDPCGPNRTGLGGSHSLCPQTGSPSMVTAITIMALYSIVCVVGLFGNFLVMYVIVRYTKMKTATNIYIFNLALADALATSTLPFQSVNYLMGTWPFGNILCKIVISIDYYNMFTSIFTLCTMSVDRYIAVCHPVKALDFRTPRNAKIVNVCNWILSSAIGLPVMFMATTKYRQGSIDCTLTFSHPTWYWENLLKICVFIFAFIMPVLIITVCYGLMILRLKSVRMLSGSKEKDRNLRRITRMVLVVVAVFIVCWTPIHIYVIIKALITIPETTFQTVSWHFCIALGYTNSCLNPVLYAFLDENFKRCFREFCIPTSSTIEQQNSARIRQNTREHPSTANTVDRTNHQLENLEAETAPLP
Procedure, shortened: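 HEK293T cells transfected with murine MOR-NanoLuc (1 μg) and Nb33-Venus (4 μg) using PEI and used 48 h later. Cells in PBS given coelenterazine H (5 μM), ligand added at 5 min, BRET read 10 min later. Three-parameter fit; ≥3 independent trials in triplicate.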

[8] = Toxicity in C57BL/6 mouse model assessed as conditioned place aversion at 15 mg/kg, sc; format: organism-based; conditions: in vivo; procedure, shortened: as §2
Mu-type opioid receptor [9] = molecular target: T1, Mu-type opioid receptor; test: Agonist activity at human MOR expressed in CHO-K1 cells co-expressing beta-arrestin2 assessed as beta-arrestin2 EFC recruitment measured after 90 mins by PathHunter assay relative to control; format: functional, cell-based
Procedure, shortened: (§3)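 CHO-K1 cells stably expressing human μOR grown to confluency and seeded overnight at 37 °C, 5% CO2. 5× dilution series of compound in Opti-MEM added for 90 min at 37 °C. Detection reagent then added for 60 min at room temperature in the dark, and chemiluminescence read.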

Mu-type opioid receptor [10] = molecular target: T1, Mu-type opioid receptor; test: Displacement of [3H]-DAMGO from mu opioid receptor (unknown origin) expressed in CHO cells at 10 uM; format: cell-based
[11] = molecular target: GABA-A receptor; anion channel (Rattus norvegicus) (UniProt O09028+P15431+P18506+P18508+P19969+P20236+P23574+P23576+P28471+P28473+P30191+P62813+P63079+P63138+Q91ZM7+Q9ES14); test: Partial agonist activity at GABAA receptor in rat brain slice assessed as induction of receptor-mediated inhibitory postsynaptic current at 10 uM by Whole cell electrophysiology; format: tissue-based; conditions: filed as partial agonist
Procedure, shortened: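 Horizontal VTA slices (200 μm) from male Sprague–Dawley rats. Whole-cell voltage clamp at −70 mV, 33 °C, KCl internal. GABAA IPSCs isolated with 10 μM DNQX and evoked by paired pulses every 10 s. Drug (10 μM) bath applied. Mean IPSC amplitude at minutes 4–7 of drug compared with the 4 min baseline.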

[12] = Toxicity in C57BL/6 mouse model assessed as conditioned place preference at 10 mg/kg, IP; format: organism-based; conditions: in vivo; procedure, shortened: as §2
Mus musculus [13] = test: Antinociceptive activity in C57BL/6 mouse model assessed as measuring increase in tail withdrawal latency at 10 mg/kg, po at 55 degC measured at 30 mins peak time point by […] withdrawal assay; format: functional; conditions: 0.5 h
Procedure, shortened: (§4)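 C57BL/6J mice given compound sc or po. 55 °C warm-water tail withdrawal with baseline latency taken first, then measured every 10 min, 15 s cutoff. % antinociception = 100 × (test − baseline)/(15 − baseline). sc doses 1, 3, 10 mg/kg (n = 8). po dose 10 mg/kg (n = 13). ED50 with 95% CI.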

[14] = Toxicity in C57BL/6 mouse model assessed as hyperlocomotion at 15 times of ED50 for antinociceptive effect; conditions: in vivo
Procedure, shortened: (§5)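 Mice habituated 60 min in sealed CLAMS cages, dosed sc, and confined 5 min later. Respiration rate measured by pressure transducer and ambulation by infrared beam breaks, every 20 min. […] Expressed as % vehicle. Two-way ANOVA with Dunnett's test.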

Mu-type opioid receptor [15] = molecular target: T1, Mu-type opioid receptor; test: Partial agonist activity at human MOR expressed in HEK293T cells co-expressing Galpha-RLuc8:Gbeta:Ggamma-GFP2 assessed as Galpha-i/o activation measured after TRUPATH assay; format: functional, cell-based; conditions: filed as partial agonist
Mu-type opioid receptor [16] = molecular target: T1, Mu-type opioid receptor; test: Agonist activity at human MOR receptor expressed in HTLA cells co-expressing TEV-fused-beta-arrestin2 assessed as induction of beta-arrestin2 recruitment by Tango assay; format: functional, cell-based; procedure, shortened: as §1
Mus musculus [17] = test: Antinociceptive activity in sc dosed C57BL/6 MOR knock out mouse model assessed as increase in tail withdrawal latency measured at 20 mins by radiant heat withdrawal assay; format: functional, organism-based
[18] = Toxicity in C57BL/6 mouse model assessed as respiratory depression at 15 times of ED50 for antinociceptive effect; conditions: in vivo; procedure, shortened: as §5
[19] = Toxicity in C57BL/6 mouse model assessed as charcoal distance travel at 15 mg/kg, sc measured after 3 hrs by gastrointestinal transit assay (reference value: 29.5 +/- 1 cm); format: organism-based; conditions: in vivo
Mu-type opioid receptor [20] = molecular target: T1, Mu-type opioid receptor; test: Agonist activity at human MOR expressed in CHO-K1 cells co-expressing beta-arrestin2 assessed as beta-arrestin2 EFC recruitment measured after 90 mins by PathHunter assay; format: functional, cell-based; procedure, shortened: as §3
Mus musculus [21] = test: Antinociceptive activity in C57BL/6 mouse model assessed as measuring increase in tail withdrawal latency at 10 mg/kg, sc at 55 degC measured at 20 mins peak time point by […] withdrawal assay; format: functional; procedure, shortened: as §4
Mus musculus [22] = test: Antinociceptive activity in sc dosed C57BL/6 mouse model assessed as increase in tail withdrawal latency measured at 20 mins by […] withdrawal assay; format: functional; conditions: C57BL/6, sc; procedure, shortened: as §4
[23] = HTLA230, filed as partial agonist

T1 sequence (P35372 whole entry, the tested form may be a part): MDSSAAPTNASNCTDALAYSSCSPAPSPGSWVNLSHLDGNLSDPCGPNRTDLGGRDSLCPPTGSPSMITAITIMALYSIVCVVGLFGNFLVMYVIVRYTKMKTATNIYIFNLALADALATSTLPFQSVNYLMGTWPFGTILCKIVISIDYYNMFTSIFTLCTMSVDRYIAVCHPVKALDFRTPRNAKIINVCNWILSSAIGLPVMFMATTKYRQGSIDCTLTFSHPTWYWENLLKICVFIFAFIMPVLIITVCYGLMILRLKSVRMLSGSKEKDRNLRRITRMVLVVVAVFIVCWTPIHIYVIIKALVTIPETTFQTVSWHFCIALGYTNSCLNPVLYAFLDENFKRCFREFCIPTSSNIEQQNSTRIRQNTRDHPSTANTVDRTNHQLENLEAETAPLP

Which Emax (Mu-type opioid receptor [1]; HTLA230) does the source give for CC[C@@H]1CN2CCc3c([nH]c4cccc(C)c34)[C@@H]2C[C@@H]1/C(=C\OC)C(=O)OC here?
Its Emax is < 20%.

What about the pEC50 (Mu-type opioid receptor [2]) of the same molecule?
The pEC50 was 7.08.

What about the Emax (Mu-type opioid receptor [3]; filed as agonist) of the same molecule?
The Emax was 97.1%.

For CC[C@@H]1CN2CCc3c([nH]c4cccc(OC)c34)[C@@H]2C[C@@H]1/C(=C\OC)C(=O)OC, which Emax (Mu-type opioid receptor [1]; HTLA230) is on record?
The Emax was < 20%.

And the Emax (Mu-type opioid receptor [3]; filed as agonist)?
Its Emax is 84.7%.

Which results are given for CC[C@@H]1CN2CC[C@@]3(O)C(=Nc4cccc(-c5ccoc5)c43)[C@@H]2C[C@@H]1/C(=C\OC)C(=O)OC?
Emax (Mu-type opioid receptor [1]; [23]): 45%; Emax (Mu-type opioid receptor [4]): 60%; Activity [5]: Active; pEC50 (Mu-type opioid receptor [2]): 8.14; Activity [6]: Non-Toxic; Emax [7]: 20%; Activity [8]: Non-Toxic; Emax (Mu-type opioid receptor [9]): < 20%; pKi (Mu-type opioid receptor [10]): 8.22; Activity [11]: Active; Activity [12]: Toxic; MPE (Mus musculus [13]): 87%; Activity [14]: Non-Toxic; Emax (Mu-type opioid receptor [3]; filed as partial agonist): 106%; Activity (Mu-type opioid receptor [15]): Active; pEC50 (Mu-type opioid receptor [16]): 4.96; Activity (Mus musculus [17]): Active; Activity [18]: Non-Toxic; Activity [19]: 30.8 cm; Emax (Mu-type opioid receptor [20]): 31%; MPE (Mus musculus [21]): 100%; ED50 (Mus musculus [22]): 3.05 mg/kg

Which Emax (Mu-type opioid receptor [1]; HTLA230) does the source give for CC[C@@H]1CN2CC[C@@]3(O)C(=Nc4ccc(-c5ccoc5)c(OC)c43)[C@@H]2C[C@@H]1/C(=C\OC)C(=O)OC here?
The Emax was 31.3%.

And the pEC50 (Mu-type opioid receptor [2])?
The pEC50 was 6.27.

And the Emax (Mu-type opioid receptor [3]; filed as agonist)?
The Emax was 100%.

And the pEC50 (Mu-type opioid receptor [16])?
Its pEC50 is 5.09.

Which results are given for CC[C@@H]1CN2CC[C@@]3(O)C(=Nc4c(-c5ccccc5)ccc(OC)c43)[C@@H]2C[C@@H]1/C(=C\OC)C(=O)OC?
Emax (Mu-type opioid receptor [1]; HTLA230): < 20%; pEC50 (Mu-type opioid receptor [2]): 4.76; Emax (Mu-type opioid receptor [3]): < 20%

Which Emax (Mu-type opioid receptor [1]; HTLA230) does the source give for CC[C@@H]1CN2CCc3c([nH]c4c(-c5ccoc5)ccc(OC)c34)[C@@H]2C[C@@H]1/C(=C\OC)C(=O)OC here?
Its Emax is < 20%.

And the pEC50 (Mu-type opioid receptor [2])?
Its pEC50 is 6.73.

What about the Emax (Mu-type opioid receptor [3]; filed as agonist) of the same molecule?
The Emax was 78.2%.

Which Emax (Mu-type opioid receptor [1]; HTLA230) does the source give for CC[C@@H]1CN2CCc3c([nH]c4cccc(-c5ccccc5)c34)[C@@H]2C[C@@H]1/C(=C\OC)C(=O)OC here?
The Emax was < 20%.

And the pEC50 (Mu-type opioid receptor [2])?
Its pEC50 is 7.08.

What about the Emax (Mu-type opioid receptor [3]; filed as agonist) of the same molecule?
The Emax was 46.1%.

Which Emax (Mu-type opioid receptor [1]; [23]) does the source give for CC[C@@H]1CN2CC[C@@]3(O)C(=Nc4cccc(-c5ccccc5)c43)[C@@H]2C[C@@H]1/C(=C\OC)C(=O)OC here?
The Emax was 283%.

What about the Emax (Mu-type opioid receptor [4]) of the same molecule?
Its Emax is 60%.

What about the Activity [5] of the same molecule?
The Activity was “Active”.

And the pEC50 (Mu-type opioid receptor [2])?
The pEC50 was 7.44.

And the Emax [7]?
The Emax was 20%.

And the Emax (Mu-type opioid receptor [9])?
The Emax was < 20%.

And the Activity [11]?
Its Activity is “Active”.

And the Emax (Mu-type opioid receptor [3]; filed as partial agonist)?
Its Emax is 108%.

What about the Activity (Mu-type opioid receptor [15]) of the same molecule?
The Activity was “Active”.

What about the pEC50 (Mu-type opioid receptor [16]) of the same molecule?
Its pEC50 is 4.72.

And the Emax (Mu-type opioid receptor [20])?
The Emax was 31%.

Which Emax (Mu-type opioid receptor [1]; HTLA230) does the source give for CC[C@@H]1CN2CCc3c([nH]c4c(-c5ccccc5)ccc(OC)c34)[C@@H]2C[C@@H]1/C(=C\OC)C(=O)OC here?
The Emax was < 20%.

What about the pEC50 (Mu-type opioid receptor [2]) of the same molecule?
Its pEC50 is 5.95.

And the Emax (Mu-type opioid receptor [3]; filed as agonist)?
Its Emax is 50.4%.

Which Emax (Mu-type opioid receptor [1]; HTLA230) does the source give for CC[C@@H]1CN2CC[C@@]3(O)C(=Nc4cccc(OC)c43)[C@@H]2C[C@@H]1/C(=C\OC)C(=O)OC here?
The Emax was < 20%.

What about the Emax (Mu-type opioid receptor [3]; filed as agonist) of the same molecule?
Its Emax is 95.5%.
